The results in this text go back to ChEMBL document CHEMBL4002637, “Synthesis, characterization, in vitro SAR and in vivo evaluation of N,N'bisnaphthylmethyl 2-alkyl substituted imidazolium salts against NSCLC” (Bioorg Med Chem Lett, 2017).

SMILES strings stand for the structures. Calls of active or inactive are those of the source. No cut-off for these calls is given here.

Data set [1] deals with NCI-H460. Put plainly: Antiproliferative activity against human NCI-H460 cells using 1% DMSO/water compound formulation after 72 hrs by MTT assay. The note with it: NCI-H460, 72 h. The format is functional, cell-based. The procedure, abridged: (§1)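 MTT anti-proliferation on NSCLC lines. Compounds dissolved in DMSO, diluted with water to 1% DMSO, then into growth medium (max 0.032% DMSO on cells); or dissolved in 10% (w/v) 2-HPβCD in water, then diluted (max 0.008% w/w 2-HPβCD in wells; vehicle controls at 0.008%). IC50 = concentration giving 50% loss of viability versus control cells. Cisplatin dissolved in water with stirring.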
In general terms: Tetrazolium assays rely on reduction of a dye to a coloured formazan, in cell work by metabolically active cells.

Data set [2] has as its system NCI-H460. The data set is described as follows: Antiproliferative activity against human NCI-H460 cells using 10% 2-HPbetaCD compound formulation after 72 hrs by MTT assay. The format is functional, cell-based. The note with it: NCI-H460, 72 h. The procedure, abridged: as §1
In data set [3] the test system is NCI-H1975. The data set is described as follows: Antiproliferative activity against human NCI-H1975 cells using 1% DMSO/water compound formulation after 72 hrs by MTT assay. The data set is classed as functional, cell-based. The note with it: NCI-H1975, 72 h. Summed up: as §1
Data set [4] has as its system NCI-H1975. Put plainly: Antiproliferative activity against human NCI-H1975 cells using 10% 2-HPbetaCD compound formulation after 72 hrs by MTT assay. The data set is classed as functional, cell-based. Particulars: NCI-H1975, 72 h. The procedure, abridged: as §1
The subject of data set [5] is A549. The data set is described as follows: Antiproliferative activity against human A549 cells using 1% DMSO/water compound formulation after 72 hrs by MTT assay. The format is functional, cell-based. The note with it: A549, 72 h. Summed up: as §1
Data set [6] has as its system A549. Put plainly: Antiproliferative activity against human A549 cells using 10% 2-HPbetaCD compound formulation after 72 hrs by MTT assay. The data set is classed as functional, cell-based. The note with it: A549, 72 h. Summed up: as §1
In data set [7] the test system is HCC827. The data set is described as follows: Antiproliferative activity against human HCC827 cells using 1% DMSO/water compound formulation after 72 hrs by MTT assay. The format is functional, cell-based. The note with it: HCC827, 72 h. The procedure, abridged:
as §1

The test system of data set [8] is HCC827. Put plainly: Antiproliferative activity against human HCC827 cells using 10% 2-HPbetaCD compound formulation after 72 hrs by MTT assay. The format is functional, cell-based. The note with it: HCC827, 72 h. Summed up: as §1
Data set [9] can be described thus: Aqueous solubility of the compound in water. The data set is classed as physicochemical. Particulars: buffer.
Data set [10] can be described thus: Solubility of the compound in 1% DMSO/water solution. The data set is classed as physicochemical. Particulars: buffer.
Data set [11] can be described thus: Solubility of the compound in 10% 2-HPbetaCD/water solution. The data set is classed as physicochemical. The note with it: buffer.
Data set [12] relates to A549. The data set is described as follows: Growth inhibition of human A549 cells assessed as cell growth at 10 uM after 24 hrs by SRB assay relative to control. The data set is classed as functional. Particulars: A549, 24 h, read-out: Activity. Summed up: (§2)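 NCI DTP one-dose screen: cells plated at density set by doubling rate, incubated overnight, then exposed to compound at 10 μM for 24 hours. Growth percentage from protein density at end versus start of experiment, relative to initial cell number.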
(In general: In SRB staining, fixed cells bind dye roughly in proportion to their protein.)

Another data set deals with EKVX. Put plainly: Growth inhibition of human EKVX cells assessed as cell growth at 10 uM after 24 hrs by SRB assay relative to control. The format is functional. Particulars: read-out: Activity. The procedure, abridged:
as §2

The subject of another data set is HOP-62. Put plainly: Growth inhibition of human HOP62 cells assessed as cell growth at 10 uM after 24 hrs by SRB assay relative to control. The data set is classed as functional. The note with it: HOP-62, 24 h, read-out: Activity. The procedure, abridged: as §2
For a further data set, the system named is HOP-92. Put plainly: Growth inhibition of human HOP92 cells assessed as cell growth at 10 uM after 24 hrs by SRB assay relative to control. The format is functional. The note with it: HOP-92, 24 h, read-out: Activity. Summed up: as §2
The test system of another data set is NCI-H226. Put plainly: Growth inhibition of human NCI-H226 cells assessed as cell growth at 10 uM after 24 hrs by SRB assay relative to control. The format is functional. The note with it: NCI-H226, 24 h, read-out: Activity. Summed up:
as §2

For data set [13], the system named is NCI-H23. The data set is described as follows: Growth inhibition of human NCI-H23 cells assessed as cell growth at 10 uM after 24 hrs by SRB assay relative to control. The format is functional. Particulars: NCI-H23, 24 h, read-out: Activity. Summed up:
as §2

The subject of data set [14] is NCI-H322M. Put plainly: Growth inhibition of human NCI-H322M cells assessed as cell growth at 10 uM after 24 hrs by SRB assay relative to control. The data set is classed as functional. Particulars: read-out: Activity. The procedure, abridged:
as §2

For data set [15], the system named is NCI-H460. The data set is described as follows: Growth inhibition of human NCI-H460 cells assessed as cell growth at 10 uM after 24 hrs by SRB assay relative to control. The data set is classed as functional. Particulars: NCI-H460, 24 h, read-out: Activity. The procedure, abridged: as §2
Data set [16] concerns NCI-H23. Put plainly: Growth inhibition of human NCI-H23 cells after 24 hrs by SRB assay. The format is functional. The note with it: NCI-H23, 24 h.
Data set [17] concerns NCI-H322M. The data set is described as follows: Growth inhibition of human NCI-H322M cells after 24 hrs by SRB assay. The data set is classed as functional.
The test system of data set [18] is NCI-H460. The data set is described as follows: Induction of apoptosis in human NCI-H460 cells assessed as cell shrinkage up to 1 hr by Annexin V-FITC/propidium iodide staining based fluorescence microscopic method. The format is functional.
For data set [19], the system named is NCI-H460. The data set is described as follows: Induction of apoptosis in human NCI-H460 cells assessed as cell rounding up to 1 hr by Annexin V-FITC/propidium iodide staining based fluorescence microscopic method. The data set is classed as functional.
Data set [20] relates to NCI-H460. Put plainly: Induction of apoptosis in human NCI-H460 cells assessed as cell detachment up to 1 hr by Annexin V-FITC/propidium iodide staining based fluorescence microscopic method. The format is functional.
In data set [21] the test system is NCI-H460. The data set is described as follows: Disruption of mitochondrial membrane potential in human NCI-H460 cells at 98 uM up to 1 hr by JC1/DAPI staining based confocal microscopic method. The format is functional, cell-based.

The IC50 is the concentration that inhibits the measured activity by half. Read a high IC50 as a need for much substance. As usually defined, the solubility is the dissolved amount per volume that the medium holds. High values mean much dissolved substance, low ones little dissolved substance. Broadly, the GI50 is the concentration that inhibits growth by half. A low value points to greater sensitivity of the cells. One may read the TGI as the concentration at which net growth stops. Lower therefore signals more potent growth arrest.

Consider `CCCCc1n(Cc2ccc3ccccc3c2)cc[n+]1Cc1ccc2ccccc2c1.[Br-]`, for which the IC50 in the data set with NCI-H460 [1] came out at 2620 nM; with NCI-H460 [2], 2430 nM; in the data set with NCI-H1975 [3], 1740 nM; in the data set with NCI-H1975 [4] it was 1020 nM; in the data set with A549 [5] it was 3500 nM; in the data set with A549 [6] it was 3250 nM. Moreover, the figures for the IC50 with HCC827 [7] and with HCC827 [8] were 2640 nM and 2180 nM, respectively. Also, the solubility in data set [9] was < 500 µg/mL; in data set [10], “Soluble”; in data set [11] it was > 4400 µg/mL. The growth at 10 µM is 29.8% in the data set with A549 [12]; 14.4% with EKVX; -2.71% in the data set with HOP-62; -38.2% in the data set with HOP-92; -0.47% in the data set on NCI-H226; -23.8% in the data set with NCI-H23 [13]. The growth at 10 µM was 23.3% in the data set with NCI-H322M [14] and -13.1% in the data set on NCI-H460 [15]. The values for the concentration for 50% growth inhibition (GI50) with NCI-H23 [16] and in the data set on NCI-H322M [17] were 793 nM and 1380 nM, respectively. Moreover, the concentration for total growth inhibition (TGI) was 2310 nM in the data set with NCI-H23 [16] and 2750 nM in the data set with NCI-H322M [17]. Moreover, the CC50 in the data set on NCI-H23 [16] (read-out: LC50 (the source's name)) stood at 5850 nM.
For the molecule `Clc1c(Cl)[n+](Cc2ccc3ccccc3c2)cn1Cc1ccc2ccccc2c1`, the IC50 amounted to 5000 nM with NCI-H460 [1], 5000 nM in the data set with NCI-H1975 [3], 9000 nM with A549 [5] and 6000 nM in the data set with HCC827 [7]. Moreover, the outcome with NCI-H460 [18], in the data set with NCI-H460 [19] and in the data set on NCI-H460 [20] was Active.
For `N#CC(C#N)=NNc1cccc(Cl)c1`, the outcome with NCI-H460 [21] was Active.
